Measured values reported in ChEMBL document CHEMBL1138379, “Syntheses of F-18 labeled fluoroalkyltyrosine derivatives and their biological evaluation in rat bearing 9L tumor” (Bioorg Med Chem Lett, 2007).

Experiments:
[1] = tested on: Blood; assay: Biodistribution in blood of Fisher 344 rat bearing 9L tumor after 60 mins; type: ADME, organism-based; details: in vivo, 1 h
Method in brief: (§1)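 9L tumor cells (5 × 10^6) inoculated into Fisher 344 rats, used 14-18 days later. Rats anesthetized with ethyl ether, given ~3.7 MBq [18F] tracer in 100 µL PBS via tail vein, sacrificed with ether at set times (10-120 min). Tissues dissected, weighed and gamma-counted. Values are %ID/g, mean ± SD, n = 4. Ratios taken from tissue uptake.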

[2] = tested on: Lung; assay: Biodistribution in lung of Fisher 344 rat bearing 9L tumor after 30 mins; type: ADME, organism-based; details: in vivo, 0.5 h; method in brief: as §1
[3] = tested on: Femur; assay: Biodistribution in femur of Fisher 344 rat bearing 9L tumor after 60 mins; type: ADME, organism-based; details: in vivo, 1 h; method in brief: as §1
[4] = Ratio of biodistribution in tumor to brain in Fisher 344 rat bearing 9L tumor after 60 mins; type: ADME, organism-based; details: in vivo, 1 h; method in brief: as §1
[5] = Partition coefficient, log P of the compound; type: physicochemical; details: octanol/water
Method in brief: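 Shake-flask partition between 2.0 mL 1-octanol and 2.0 mL water. 10 µL of HPLC-purified radiotracer added, mixed 2 min at room temperature. Radioactivity counted in 300 µL of each phase to give log P.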

Drug uptake [1]	Drug uptake [2]	Drug uptake [3]	Ratio [4]	logP [5]	SMILES
0.64 % ID/g	0.78 % ID/g	1.45 % ID/g	4.05	-1.07	NC(Cc1ccc(O)c(CCC[18F])c1)C(=O)O (stereo not given)
0.25 % ID/g	0.37 % ID/g	0.22 % ID/g	1.9	-0.75	COc1ccc(CC(N)C(=O)O)cc1CC[18F] (stereo not given)
0.06 % ID/g	0.12 % ID/g	0.76 % ID/g	2.92	-1.37	NC(Cc1ccc(O)c(CC[18F])c1)C(=O)O (stereo not given)
0.24 % ID/g	0.34 % ID/g	0.18 % ID/g	2.6	-0.29	COc1ccc(CC(N)C(=O)O)cc1CCC[18F] (stereo not given)
